Assay results from the M2OR odorant receptor database.

Legend:
Conditions in all cases: stereoisomer not certain
OR4A15 (Homo sapiens) = OR4A15 (Homo sapiens) (UniProt Q8NGL6)
In short: (§1)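 Assay methods differ from source to source, frequently being transient luciferase assays in mammalian cell lines. For each receptor–molecule pair, the label responsive (active) applies when the original authors judged the measured signal statistically different from baseline, and non-responsive (inactive) applies otherwise.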

OR4A16 (Homo sapiens) = OR4A16 (Homo sapiens) (UniProt Q8NH70)
In short: as §1

OR4A47 (Homo sapiens) = OR4A47 (Homo sapiens) (UniProt Q6IF82)
In short: as §1

OR4A5 (Homo sapiens) = OR4A5 (Homo sapiens) (UniProt Q8NH83)
In short: as §1

OR4A8 (Homo sapiens) = OR4A8 (Homo sapiens) (UniProt P0C604)
In short: as §1

OR4B1 (Homo sapiens) = OR4B1 (Homo sapiens) (UniProt Q8NGF8)
In short: as §1

OR4C11 (Homo sapiens) = OR4C11 (Homo sapiens) (UniProt Q6IEV9)
In short: as §1

OR4C12 (Homo sapiens) = OR4C12 (Homo sapiens) (UniProt Q96R67)
In short: as §1

OR4C13 (Homo sapiens) = OR4C13 (Homo sapiens) (UniProt Q8NGP0)
In short: as §1

OR4C15 (Homo sapiens) = OR4C15 (Homo sapiens) (UniProt Q8NGM1)
In short: as §1

Measured: odorant receptor agonist call

OR4C13 (Homo sapiens), sequence (Q8NGP0 whole entry): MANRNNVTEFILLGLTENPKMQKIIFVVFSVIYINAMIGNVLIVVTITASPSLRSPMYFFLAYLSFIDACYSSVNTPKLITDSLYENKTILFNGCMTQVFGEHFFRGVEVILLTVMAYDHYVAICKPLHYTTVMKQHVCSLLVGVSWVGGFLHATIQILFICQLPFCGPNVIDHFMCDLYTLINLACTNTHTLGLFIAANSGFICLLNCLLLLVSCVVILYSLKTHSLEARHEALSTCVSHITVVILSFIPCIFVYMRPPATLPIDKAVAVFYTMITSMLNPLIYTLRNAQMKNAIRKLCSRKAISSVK
OR4C11 (Homo sapiens), sequence (Q6IEV9 whole entry): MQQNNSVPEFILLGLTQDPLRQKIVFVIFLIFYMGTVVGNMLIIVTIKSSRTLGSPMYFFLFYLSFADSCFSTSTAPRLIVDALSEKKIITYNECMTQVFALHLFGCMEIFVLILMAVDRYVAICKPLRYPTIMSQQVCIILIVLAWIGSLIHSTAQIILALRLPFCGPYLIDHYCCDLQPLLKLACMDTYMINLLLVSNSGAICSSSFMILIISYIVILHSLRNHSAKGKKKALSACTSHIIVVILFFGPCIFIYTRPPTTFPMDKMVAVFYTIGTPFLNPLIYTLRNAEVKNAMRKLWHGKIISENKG
OR4A16 (Homo sapiens), sequence (Q8NH70 whole entry): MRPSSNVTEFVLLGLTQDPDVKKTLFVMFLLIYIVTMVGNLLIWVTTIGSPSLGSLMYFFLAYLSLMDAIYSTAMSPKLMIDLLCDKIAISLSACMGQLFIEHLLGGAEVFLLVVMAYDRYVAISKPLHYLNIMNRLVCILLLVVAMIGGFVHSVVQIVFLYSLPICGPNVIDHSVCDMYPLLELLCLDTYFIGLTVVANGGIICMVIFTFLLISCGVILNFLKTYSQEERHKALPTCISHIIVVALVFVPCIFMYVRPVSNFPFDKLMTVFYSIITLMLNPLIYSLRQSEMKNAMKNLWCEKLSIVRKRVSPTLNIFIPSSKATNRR
OR4A15 (Homo sapiens), sequence (Q8NGL6 whole entry): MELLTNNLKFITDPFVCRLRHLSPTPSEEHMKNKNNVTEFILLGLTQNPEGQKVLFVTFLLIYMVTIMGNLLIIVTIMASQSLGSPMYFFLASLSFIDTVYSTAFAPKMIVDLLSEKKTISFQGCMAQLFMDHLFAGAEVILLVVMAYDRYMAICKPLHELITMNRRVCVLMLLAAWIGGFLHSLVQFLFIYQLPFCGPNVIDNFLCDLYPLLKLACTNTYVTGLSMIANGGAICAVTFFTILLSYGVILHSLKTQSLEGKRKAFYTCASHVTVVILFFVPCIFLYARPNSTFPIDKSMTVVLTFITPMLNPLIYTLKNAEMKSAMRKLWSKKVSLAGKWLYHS
OR4C12 (Homo sapiens), sequence (Q96R67 whole entry): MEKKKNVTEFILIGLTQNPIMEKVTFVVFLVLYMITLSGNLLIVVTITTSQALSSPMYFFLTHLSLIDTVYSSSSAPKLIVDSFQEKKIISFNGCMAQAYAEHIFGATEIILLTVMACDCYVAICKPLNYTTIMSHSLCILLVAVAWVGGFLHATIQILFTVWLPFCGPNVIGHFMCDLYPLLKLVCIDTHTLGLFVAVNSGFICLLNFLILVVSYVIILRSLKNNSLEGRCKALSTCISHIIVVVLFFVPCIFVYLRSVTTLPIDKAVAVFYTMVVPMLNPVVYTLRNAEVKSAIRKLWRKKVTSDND
OR4B1 (Homo sapiens), sequence (Q8NGF8 whole entry): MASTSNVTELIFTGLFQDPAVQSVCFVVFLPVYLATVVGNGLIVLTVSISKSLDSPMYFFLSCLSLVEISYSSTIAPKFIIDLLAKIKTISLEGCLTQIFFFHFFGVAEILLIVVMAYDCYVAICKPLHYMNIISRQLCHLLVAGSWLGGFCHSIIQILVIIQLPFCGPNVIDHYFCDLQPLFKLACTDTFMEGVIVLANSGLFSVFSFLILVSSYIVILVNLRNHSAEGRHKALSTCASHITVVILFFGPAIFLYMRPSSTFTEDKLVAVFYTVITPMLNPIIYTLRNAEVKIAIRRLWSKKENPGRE
OR4A47 (Homo sapiens), sequence (Q6IF82 whole entry): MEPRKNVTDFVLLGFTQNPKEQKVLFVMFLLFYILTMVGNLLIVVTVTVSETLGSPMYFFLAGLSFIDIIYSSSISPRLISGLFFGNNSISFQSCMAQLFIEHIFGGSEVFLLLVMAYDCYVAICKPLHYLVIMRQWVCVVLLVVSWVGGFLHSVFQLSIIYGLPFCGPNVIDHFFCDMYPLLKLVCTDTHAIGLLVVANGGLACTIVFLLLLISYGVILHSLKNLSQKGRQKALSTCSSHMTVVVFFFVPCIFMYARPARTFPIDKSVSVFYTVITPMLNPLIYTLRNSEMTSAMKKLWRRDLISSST
OR4A5 (Homo sapiens), sequence (Q8NH83 whole entry): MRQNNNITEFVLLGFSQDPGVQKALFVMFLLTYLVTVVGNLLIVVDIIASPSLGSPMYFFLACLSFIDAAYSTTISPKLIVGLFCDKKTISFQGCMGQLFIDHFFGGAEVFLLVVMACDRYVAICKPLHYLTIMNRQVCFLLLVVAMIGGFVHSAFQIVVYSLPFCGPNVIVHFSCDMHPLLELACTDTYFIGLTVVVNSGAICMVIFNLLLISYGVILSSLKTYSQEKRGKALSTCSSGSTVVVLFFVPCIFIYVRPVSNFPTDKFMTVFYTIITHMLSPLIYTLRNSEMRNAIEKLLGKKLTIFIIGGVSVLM
OR4A8 (Homo sapiens), sequence (P0C604 whole entry): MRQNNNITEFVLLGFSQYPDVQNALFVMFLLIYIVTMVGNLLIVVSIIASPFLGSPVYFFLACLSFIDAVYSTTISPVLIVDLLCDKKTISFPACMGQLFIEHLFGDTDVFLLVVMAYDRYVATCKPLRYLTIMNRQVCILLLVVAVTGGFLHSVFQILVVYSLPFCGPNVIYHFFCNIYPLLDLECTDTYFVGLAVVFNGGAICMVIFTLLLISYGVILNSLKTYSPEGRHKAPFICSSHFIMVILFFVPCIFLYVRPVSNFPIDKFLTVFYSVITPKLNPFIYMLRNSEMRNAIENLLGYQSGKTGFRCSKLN
OR4C15 (Homo sapiens), sequence (Q8NGM1 whole entry): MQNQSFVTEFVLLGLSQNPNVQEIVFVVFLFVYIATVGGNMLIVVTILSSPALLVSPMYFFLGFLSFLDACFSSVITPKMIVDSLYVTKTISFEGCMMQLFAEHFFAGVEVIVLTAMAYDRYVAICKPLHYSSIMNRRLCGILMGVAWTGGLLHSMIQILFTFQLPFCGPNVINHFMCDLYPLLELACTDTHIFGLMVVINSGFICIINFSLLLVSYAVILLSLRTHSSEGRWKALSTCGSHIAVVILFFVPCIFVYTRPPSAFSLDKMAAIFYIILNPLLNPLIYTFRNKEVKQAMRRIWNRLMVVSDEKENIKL

Cc1c([N+](=O)[O-])c(C)c([N+](=O)[O-])c(C(C)(C)C)c1[N+](=O)[O-]
inactive: all assays above

C=CCOC(=O)Cc1ccccc1
not listed: OR4A8 (Homo sapiens) | OR4C15 (Homo sapiens)
inactive: all other assays above
